Article PMC8268672 (Bioorganic Chemistry, 2021)
Converted amounts (≈) assume the structure as drawn. Read-outs that look alike come from different tables or passages of the source.

What was measured:
[1] = system: Escherichia coli (ATCC 8739); assay: MIC, broth microdilution; type: cell-based; conditions: ATCC8739, read-out: Minimum inhibitory concentration (MIC), EC
How it was run: (§1)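 Broth microdilution per CLSI in Mueller-Hinton broth, using two-fold serial dilutions of test compound and reference drugs from 512 to 0.25. Bacterial broth cultures were grown 2-6 h to 0.5 McFarland turbidity, then diluted with sterile solution to the final inoculum. MIC is reported in µg/mL.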

[2] = system: Pseudomonas aeruginosa (MCCB 0035); assay: MIC, broth microdilution; type: cell-based; conditions: read-out: Minimum inhibitory concentration (MIC), PA
How it was run: as §1

[3] = system: Klebsiella aerogenes (NCIM-2098); assay: MIC, broth microdilution; type: cell-based; conditions: NCIM2098, read-out: Minimum inhibitory concentration (MIC), KA
How it was run: (§2)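 Antibacterial MICs by CLSI broth microdilution in Mueller-Hinton broth. Test compounds and standard drugs are serially diluted two-fold from 512 to 0.25. The bacterial broth culture is grown 2-6 h to a 0.5 McFarland turbidity, then adjusted with sterile solution to the final inoculum.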

[4] = system: Staphylococcus aureus (ATCC 29213); assay: MIC, broth microdilution; type: cell-based; conditions: ATCC29213, read-out: Minimum inhibitory concentration (MIC), SA
How it was run: as §2

[5] = system: Bacillus cereus (NCIM-2458); assay: MIC, broth microdilution; type: cell-based; conditions: NCIM2458, read-out: Minimum inhibitory concentration (MIC), BC
How it was run: as §1

[6] = system: Aspergillus niger (NCIM 2191); assay: MIC, broth microdilution; type: cell-based; conditions: NCIM2191, read-out: Minimum inhibitory concentration (MIC), AN
How it was run: (§3)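 Antifungal MICs by CLSI broth microdilution in Sabouraud liquid medium. Test compounds and standard drugs are serially diluted two-fold from 512 to 0.25. The fungal broth culture is grown 24 h at 35 °C to a 0.5 McFarland turbidity, then adjusted with sterile solution to the final inoculum.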

[7] = system: Candida albicans (NCIM 2087); assay: MIC, broth microdilution; type: cell-based; conditions: NCIM2087, read-out: Minimum inhibitory concentration (MIC), CA
How it was run: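 CLSI broth microdilution in Sabouraud liquid medium, with test compound two-fold serially diluted from 512 to 0.25. Fungal broth culture grown 24 h at 35 °C to 0.5 McFarland turbidity, then adjusted with sterile solution to a final […] inoculum. MIC expressed in µg/mL.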

[8] = system: Aspergillus fumigatus (NCIM 2081); assay: MIC, broth microdilution; type: cell-based; conditions: NCIM2081, read-out: Minimum inhibitory concentration (MIC), AF
How it was run: as §3

[9] = system: Cryptococcus neoformans (ATCC 9011); assay: MIC, broth microdilution; type: cell-based; conditions: ATCC9011, read-out: Minimum inhibitory concentration (MIC), CN
How it was run: as §3

[10] = system: Escherichia coli (ATCC 8739); assay: Agar disk diffusion, inhibition zone; type: cell-based; conditions: 100 µg/8 mm disc, triplicate, mean ± SD
How it was run: (§4)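 Agar disk diffusion on Mueller-Hinton agar plates seeded with a standard bacterial suspension. Test compound stock in DMSO, diluted with distilled water; 8 mm sterile filter-paper discs soaked in the solution. Ampicillin was the reference. Plates incubated at 35 °C for 24 h, in triplicate. Read-out is the average inhibition-zone diameter (mm) around each disc.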

[11] = system: Pseudomonas aeruginosa (MCCB 0035); assay: Agar disk diffusion, inhibition zone; type: cell-based; conditions: 100 µg/8 mm disc, triplicate, mean ± SD
[12] = system: Salmonella typhimurium (NCIM-2501); assay: Agar disk diffusion, inhibition zone; type: cell-based; conditions: 100 µg/8 mm disc, triplicate, mean ± SD
[13] = system: Klebsiella aerogenes (NCIM-2098); assay: Agar disk diffusion, inhibition zone; type: cell-based; conditions: 100 µg/8 mm disc, triplicate, mean ± SD
[14] = system: Staphylococcus aureus (ATCC 29213); assay: Agar disk diffusion, inhibition zone; type: cell-based; conditions: 100 µg/8 mm disc, triplicate, mean ± SD
How it was run: as §4

[15] = system: Bacillus cereus (NCIM-2458); assay: Agar disk diffusion, inhibition zone; type: cell-based; conditions: 100 µg/8 mm disc, triplicate, mean ± SD
[16] = system: Lactobacillus casei (NCIM-2651); assay: Agar disk diffusion, inhibition zone; type: cell-based; conditions: 100 µg/8 mm disc, triplicate, mean ± SD
[17] = system: Streptococcus pneumonia (ATCC 49619); assay: Agar disk diffusion, inhibition zone; type: cell-based; conditions: 100 µg/8 mm disc, triplicate, mean ± SD
[18] = system: Aspergillus niger (NCIM 2191); assay: Agar disk diffusion, inhibition zone; type: cell-based; conditions: 100 µg/8 mm disc, triplicate, mean ± SD
How it was run: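 For the fungal strain, discs soaked in test compound solution (DMSO stock diluted with distilled water) sat on seeded Mueller-Hinton agar. Clotrimazole was the reference. Incubation ran 48 h at 35 °C, in triplicate. Zone of growth inhibition recorded in mm as the mean diameter around each disc.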

[19] = system: Candida albicans (NCIM 2087); assay: Agar disk diffusion, inhibition zone; type: cell-based; conditions: 100 µg/8 mm disc, triplicate, mean ± SD
[20] = system: Aspergillus fumigatus (NCIM 2081); assay: Agar disk diffusion, inhibition zone; type: cell-based; conditions: 100 µg/8 mm disc, triplicate, mean ± SD
[21] = system: Cryptococcus neoformans (ATCC 9011); assay: Agar disk diffusion, inhibition zone; type: cell-based; conditions: 100 µg/8 mm disc, triplicate, mean ± SD
[22] = system: Vaccinia virus; assay: microbe, parasite or virus in culture; type: cell-based; conditions: Orthopoxvirus vaccinia, HEL, read-out: Antiviral EC50, Vaccinia virus
[23] = system: Adeno virus-2; assay: CPE reduction assay in HEL cells; type: cell-based; conditions: read-out: Antiviral EC50, Adeno virus-2
[24] = system: Human Coronavirus (229E); assay: CPE reduction assay in HEL cells; type: cell-based; conditions: read-out: Antiviral EC50, Human Coronavirus (229E)
[25] = system: Para-influenza-3 virus; assay: CPE reduction assay in Vero cells; type: cell-based, Parainfluenza-3 virus; conditions: Vero, read-out: Antiviral EC50, Para-influenza-3 virus
[26] = system: Reovirus-1; assay: CPE reduction assay in Vero cells; type: cell-based; conditions: read-out: Antiviral EC50, Reovirus-1
[27] = system: Sindbis virus; assay: CPE reduction assay in Vero cells; type: cell-based; conditions: read-out: Antiviral EC50, Sindbis virus
[28] = system: Coxsackie virus B4; assay: CPE reduction assay in Vero cells; type: cell-based; conditions: Enterovirus B, read-out: Antiviral EC50, Coxsackie virus B4
[29] = system: Punta Toro virus; assay: CPE reduction assay in Vero cells; type: cell-based; conditions: read-out: Antiviral EC50, Punta Toro virus
[30] = system: Yellow Fever virus; assay: microbe, parasite or virus in culture; type: cell-based; conditions: Yellow fever virus, Vero, read-out: Antiviral EC50, Yellow Fever virus
[31] = system: Influenza A/H1N1 A/Ned/378/05; assay: CPE reduction assay in MDCK cells; type: cell-based; conditions: Influenza A virus
[32] = system: Influenza A/H3N2 A/HK/7/87; assay: CPE reduction assay in MDCK cells; type: cell-based; conditions: Influenza A virus
[33] = system: Influenza B B/Ned/537/05; assay: CPE reduction assay in MDCK cells; type: cell-based; conditions: Influenza B virus, read-out: Antiviral EC50, Influenza B B/Ned/537/05, MTS
[34] = system: Human embryonic lung (HEL) cells; conditions: HEL cell cultures; microscopically detectable alteration of normal cell morphology
[35] = system: Vero cells; conditions: Vero cell cultures; microscopically detectable alteration of normal cell morphology
[36] = system: Madin Darby canine kidney (MDCK) cells; conditions: dog
[37] = system: MT4 cells; conditions: MT4 cell cultures; colorimetric MTT cell viability assay
[38] = read-out: Antiviral EC50, Influenza A/H1N1 A/Ned/378/05, MTS
[39] = read-out: Antiviral EC50, Influenza A/H1N1 A/Ned/378/05, visual CPE score
[40] = read-out: Antiviral EC50, Influenza A/H3N2 A/HK/7/87, MTS
[41] = read-out: Antiviral EC50, Influenza A/H3N2 A/HK/7/87, visual CPE score

SMILES | MIC [1] [µg/mL] | MIC [2] [µg/mL] | MIC [3] [µg/mL] | MIC [4] [µg/mL] | MIC [5] [µg/mL] | MIC [6] [µg/mL] | MIC [7] [µg/mL] | MIC [8] [µg/mL] | MIC [9] [µg/mL] | Diameter of growth inhibition zone, EC [10] [mm] | EC50 [23] [µM] | EC50 [24] [µM] | EC50 [25] [µM] | EC50 [26] [µM] | EC50 [27] [µM] | EC50 [28] [µM] | EC50 [29] [µM] | EC50 [30] [µM] | Minimum cytotoxic conc. [35] [µM] | Cytotoxicity, Minimum cytotoxic conc. [36] [µM] | also measured
Cc1ccc(S(=O)(=O)N2C(=O)CSC2c2ccccc2[N+](=O)[O-])cc1 (stereo not shown) [5o, 3-[(4-Methylphenyl)sulfonyl]-2-(2-nitrophenyl)-1,3-thiazolidin-4-one] | 16 (≈ 42.3 µM) | 32 (≈ 84.6 µM) | 32 (≈ 84.6 µM) | 16 (≈ 42.3 µM) | 64 (≈ 169 µM) | 16 (≈ 42.3 µM) | 8 (≈ 21.1 µM) | 16 (≈ 42.3 µM) | 2 (≈ 5.28 µM) | 16 ± 0.9 | > 100 | > 100 | > 100 | > 100 | > 100 | > 100 | > 100 | > 100 | >100 | >100 | Diameter of growth inhibition zone, PA [11]: 15 ± 1.1 mm; Diameter of growth inhibition zone, ST [12]: 10 ± 0.8 mm; Diameter of growth inhibition zone, KA [13]: 12 ± 0.34 mm; Diameter of growth inhibition zone, SA [14]: 15 ± 1.5 mm; Diameter of growth inhibition zone, BC [15]: 10 ± 0.6 mm; Diameter of growth inhibition zone, LC [16]: 12 ± 0.66 mm; Diameter of growth inhibition zone, SP [17]: 10 ± 1.5 mm; Diameter of growth inhibition zone, AN [18]: 19 ± 1.5 mm; Diameter of growth inhibition zone, CA [19]: 20 ± 1.1 mm; Diameter of growth inhibition zone, AF [20]: 18 ± 0.9 mm; Diameter of growth inhibition zone, CN [21]: 19 ± 1.2 mm; EC50 [22]: > 100 µM; EC50 [31, 38]: > 100 µM; EC50 [31, 39]: > 100 µM; EC50 [32, 40]: > 100 µM; EC50 [32, 41]: > 100 µM; EC50 [33]: > 100 µM; Minimum cytotoxic conc. [34]: >100 µM; Minimum cytotoxic conc. [37]: >125 µM
Cc1ccc(S(=O)(=O)N2C(=O)CSC2c2ccc(C(C)C)cc2)cc1 (stereo not shown) [5n, 3-[(4-Methylphenyl)sulfonyl]-2-[4-(propan-2-yl)phenyl]-1,3-thiazolidin-4-one] | > 256 | > 256 | > 256 | > 256 | > 256 | > 256 | > 256 | > 512 | > 512 | 08 ± 0.65 | > 100 | > 100 | > 100 | > 100 | > 100 | > 100 | > 100 | > 100 | >100 | >100 | Diameter of growth inhibition zone, PA [11]: 8.5 ± 1.5 mm; Diameter of growth inhibition zone, ST [12]: 07 ± 1.5 mm; Diameter of growth inhibition zone, KA [13]: 07 ± 0.7 mm; Diameter of growth inhibition zone, BC [15]: 07 ± 0.1 mm; Diameter of growth inhibition zone, LC [16]: 07 ± 0.30 mm; Diameter of growth inhibition zone, SP [17]: 07 ± 0.6 mm; Diameter of growth inhibition zone, AN [18]: 10 ± 1.2 mm; Diameter of growth inhibition zone, CA [19]: 9 ± 1.5 mm; Diameter of growth inhibition zone, AF [20]: 9.5 ± 0.9 mm; Diameter of growth inhibition zone, CN [21]: 5 ± 0.3 mm; EC50 [22]: > 100 µM; EC50 [31, 38]: > 100 µM; EC50 [31, 39]: > 100 µM; EC50 [32, 40]: > 100 µM; EC50 [32, 41]: > 100 µM; EC50 [33]: > 100 µM; Minimum cytotoxic conc. [34]: >100 µM; Minimum cytotoxic conc. [37]: >125 µM
NC(=O)c1ncn([C@@H]2O[C@H](CO)[C@@H](O)[C@H]2O)n1 [Ribavirin, reference compound] | – | – | – | – | – | – | – | – | – | – | – | > 250 | 112 | > 250 | > 250 | > 250 | – | > 250 | >250 | ≥100 | –
COc1c(C)c2c(c(O)c1C/C=C(\C)CCC(=O)O)C(=O)OC2 [Mycophenolic acid, mycophenolic acid, reference compound] | – | – | – | – | – | – | – | – | – | – | – | – | 0.4 | 0.4 | 11.7 | > 100 | 1.4 | 0.8 | >100 | – | –
Nc1ccn([C@H]2CC[C@@H](CO)O2)c(=O)n1 [Zalcitabine, reference compound] | – | – | – | – | – | – | – | – | – | – | 50 | – | – | – | – | – | – | – | – | – | –
Cc1cn([C@H]2C[C@H](F)[C@@H](CO)O2)c(=O)[nH]c1=O [Alovudine, reference compound] | – | – | – | – | – | – | – | – | – | – | 1.4 | – | – | – | – | – | – | – | – | – | –
